Laboratory results from ChEMBL document CHEMBL1156565, “Discovery of (R)-4-(8-fluoro-2-oxo-1,2-dihydroquinazolin-3(4H)-yl)-N-(3-(7-methyl-1H-indazol-5-yl)-1-oxo-1-(4-(piperidin-1-yl)piperidin-1-yl)propan-2-yl)piperidine-1-carboxamide (BMS-694153): a potent antagonist of the human calcitonin gene-related peptide receptor for migraine with rapid and …” (J Med Chem, 2008).
Values after ≈ are worked out from the molar mass of the structure shown. Values belong to the compound of their own block, whether it stands above or below them. Active and inactive are the calls of the source. The rule behind the calls is not given here.

Tests used:
[1] = Aqueous solubility of compound at pH 5; format: physicochemical
[2] = biological target: T1, Calcitonin gene-related peptide type 1 receptor (Homo sapiens, UniProt O60894+Q16602); test: Displacement of [I125]CGRP from human CGRP receptor in SK-N-MC cells; format: cell-based
T1 sequence (Q16602 whole entry, one chain of several): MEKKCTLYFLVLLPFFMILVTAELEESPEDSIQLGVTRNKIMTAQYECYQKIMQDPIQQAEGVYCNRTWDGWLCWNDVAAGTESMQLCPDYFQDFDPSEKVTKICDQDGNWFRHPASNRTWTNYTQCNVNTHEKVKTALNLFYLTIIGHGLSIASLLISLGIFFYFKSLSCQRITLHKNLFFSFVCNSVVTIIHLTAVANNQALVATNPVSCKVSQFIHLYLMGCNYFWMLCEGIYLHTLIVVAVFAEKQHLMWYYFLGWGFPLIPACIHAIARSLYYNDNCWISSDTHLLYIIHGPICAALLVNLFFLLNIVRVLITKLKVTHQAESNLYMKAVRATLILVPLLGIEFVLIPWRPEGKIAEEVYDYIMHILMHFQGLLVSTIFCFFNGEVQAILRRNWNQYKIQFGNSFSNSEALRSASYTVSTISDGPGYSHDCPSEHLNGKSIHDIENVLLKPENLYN

[3] = Ex vivo inhibition of human alpha CGRP-induced artery dilation in human intracranial artery preincubated for 30 mins; format: functional
Procedure, shortened: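 Wire-mounted human intracranial artery rings were preincubated 30 min with a single antagonist concentration (0.1-30 nM). They were then contracted with 10 mM K+ and given increasing hαCGRP to full relaxation. The CGRP curve shift was analysed by Schild analysis.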

[4] = Ex vivo effect on basal artery tension in human coronary artery assessed as contractility; format: functional, tissue-based
Procedure, shortened: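 Contractility was measured in wire-mounted ex vivo human artery rings at up to 10 µM compound. Serotonin (10 µM) was added at the end of each session to give maximal contraction.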

Callithrix jacchus [5] = test: Inhibition of human alpha CGRP-induced increase in facial blood flow in marmoset at 0.03 mg/kg, sc after 15, 60 and 105 mins by laser Doppler flowmetry; format: functional, organism-based; parameters: dose 0.03 mg/kg
Procedure, shortened: (§1)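 Anesthetised marmosets received hRCGRP 10 µg/kg IV at 45 min intervals (-30, 15, 60 and 105 min); antagonist given SC at 0 min (dose range 0.003-0.03 mg/kg), vehicle-treated group run in parallel. Facial blood flow increase after each CGRP challenge read by laser Doppler flowmetry; plasma drug levels sampled at the 15 min test time.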

Callithrix jacchus [6] = test: Inhibition of human alpha CGRP-induced increase in facial blood flow in marmoset at 0.01 mg/kg, sc after 60 and 105 mins by laser Doppler flowmetry; format: functional, organism-based; parameters: dose 0.01 mg/kg; procedure, shortened: as §1
Callithrix jacchus [7] = test: Inhibition of human alpha CGRP-induced increase in facial blood flow in marmoset at 0.01 mg/kg, sc after 15 mins by laser Doppler flowmetry; format: functional, organism-based; parameters: dose 0.01 mg/kg
Procedure, shortened: (§2)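 Anesthetized marmosets received iv hαCGRP (10 µg/kg) at -30, 15, 60 and 105 min. Antagonist was given sc at 0 min. Facial blood flow changes were measured by laser Doppler flowmetry and compared with vehicle-treated animals.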

Callithrix jacchus [8] = test: Inhibition of human alpha CGRP-induced increase in facial blood flow in marmoset at 0.003 mg/kg, sc by laser Doppler flowmetry; format: functional, organism-based; parameters: dose 0.003 mg/kg; procedure, shortened: as §2
[9] = Oral bioavailability in Sprague-Dawley rat; format: ADME, organism-based; conditions: in vivo
[10] = Oral bioavailability in cynomolgus monkey; format: ADME, organism-based, Macaca fascicularis; conditions: in vivo
[11] = Intrinsic permeability across human Caco-2 cells; format: ADME, cell-based; conditions: read-out: IP
[12] = Aqueous solubility of compound at pH 1 to 6.8; format: physicochemical
Procedure, shortened: (§3)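 Aqueous solubility measured over pH 1.0-6.8.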

Oryctolagus cuniculus [13] = test: Cmax in New Zealand white rabbit at 0.5 mg/kg, iv; format: ADME, organism-based; parameters: dose 0.5 mg/kg, route intravenous; conditions: in vivo
Procedure, shortened: (§4)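 Rabbits given an iv dose of 0.5 mg/kg as the reference leg for intranasal dosing. Clearance, Vss and terminal half-life were derived from the plasma concentration-time profile.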

[14] = Tmax in New Zealand white rabbit at 0.5 mg/kg, iv; format: ADME, organism-based, Oryctolagus cuniculus; parameters: dose 0.5 mg/kg, route intravenous; conditions: in vivo; procedure, shortened: as §4
Oryctolagus cuniculus [15] = test: Total AUC in New Zealand white rabbit at 0.5 mg/kg, iv; format: ADME, organism-based; parameters: dose 0.5 mg/kg, route intravenous, time AUCmax; conditions: in vivo; procedure, shortened: as §4
[16] = Clearance in New Zealand white rabbit at 0.5 mg/kg, iv; format: ADME, organism-based, Oryctolagus cuniculus; parameters: dose 0.5 mg/kg, route intravenous; conditions: in vivo; procedure, shortened: as §4
[17] = Volume of distribution at steady state in New Zealand white rabbit at 0.5 mg/kg, iv; format: ADME, organism-based, Oryctolagus cuniculus; parameters: dose 0.5 mg/kg, route intravenous; conditions: in vivo, read-out: Vdss; procedure, shortened: as §4
[18] = Half life in New Zealand white rabbit at 0.5 mg/kg, iv; format: ADME, organism-based, Oryctolagus cuniculus; parameters: dose 0.5 mg/kg, route intravenous; conditions: in vivo; procedure, shortened: as §4
[19] = Tmax in New Zealand white rabbit at 0.1 mg/kg, intranasally; format: ADME, organism-based, Oryctolagus cuniculus; parameters: dose 0.1 mg/kg; conditions: in vivo, inhaled or intranasal
Procedure, shortened: (§5)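 Rabbits dosed intranasally by spraying a solution into the nasal cavity. Plasma concentrations followed for up to 24 h. Bioavailability was calculated against an iv leg given at 0.5 mg/kg.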

Oryctolagus cuniculus [20] = test: Total AUC in New Zealand white rabbit at 0.1 mg/kg, intranasally; format: ADME, organism-based; parameters: route nasal, time AUCmax, dose 0.1 mg/kg; conditions: in vivo, inhaled_or_intranasal; procedure, shortened: as §5
Oryctolagus cuniculus [21] = test: Bioavailability in New Zealand white rabbit at 0.1 mg/kg, intranasally; format: ADME, organism-based; conditions: in vivo, inhaled_or_intranasal, 1.0 mg/kg, in the assay text read “1.0 mg/kg” for “0.1 mg/kg”; procedure, shortened: as §5
[22] = Cmax in New Zealand white rabbit at 0.3 mg/kg, intranasally; format: ADME, organism-based, Oryctolagus cuniculus; parameters: route nasal, dose 0.3 mg/kg; conditions: in vivo, inhaled or intranasal; procedure, shortened: as §5
[23] = Tmax in New Zealand white rabbit at 0.3 mg/kg, intranasally; format: ADME, organism-based, Oryctolagus cuniculus; parameters: dose 0.3 mg/kg; conditions: in vivo, inhaled or intranasal; procedure, shortened: as §5
[24] = Total AUC in New Zealand white rabbit at 0.3 mg/kg, intranasally; format: ADME, organism-based, Oryctolagus cuniculus; parameters: time AUCmax, route nasal, dose 0.3 mg/kg; conditions: in vivo, inhaled or intranasal; procedure, shortened: as §5
[25] = Bioavailability in New Zealand white rabbit at 0.3 mg/kg, intranasally; format: ADME, organism-based, Oryctolagus cuniculus; conditions: in vivo, inhaled or intranasal; procedure, shortened: as §5
[26] = Drug level in New Zealand white rabbit after 24 hrs; format: ADME, organism-based, Oryctolagus cuniculus; conditions: in vivo, read-out: Drug uptake
Procedure, shortened: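 Plasma level of drug in rabbits measured 24 h after intranasal dosing of a sprayed solution.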

[27] = Bioavailability in intratracheally dosed Sprague-Dawley rat; format: ADME, organism-based; conditions: in vivo, inhaled or intranasal
[28] = Bioavailability in sc dosed Sprague-Dawley rat in presence of PG:D5W vehicle; format: ADME, organism-based; conditions: in vivo
Procedure, shortened: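 Rats dosed subcutaneously in PG:D5W vehicle to determine bioavailability.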

[29] = Bioavailability in sc dosed Sprague-Dawley rat in presence of PBS vehicle; format: ADME, organism-based; conditions: in vivo
[30] = Bioavailability in sc dosed cynomolgus monkey; format: ADME, organism-based, Macaca fascicularis; conditions: in vivo
Procedure, shortened: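 Cynomolgus monkeys dosed subcutaneously in PG:D5W vehicle to determine bioavailability.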

[31] = Fraction unbound in human serum at 10 uM; format: ADME, cell-free
Procedure, shortened: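 Serum protein binding measured in vitro with compound at 10 µM.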

[32] = biological target: T1, Calcitonin gene-related peptide type 1 receptor; test: Antagonist activity at human CGRP receptor in SK-N-MC cells assessed as inhibition of CGRP-stimulated cAMP production
[33] = Displacement of [I125]CGRP from marmoset CGRP receptor; parameters: species or system Callithrix jacchus
[34] = biological target: Calcitonin gene-related peptide type 1 receptor (Rattus norvegicus, UniProt Q63118+Q9JJ74); test: Displacement of [I125]CGRP from rat CGRP receptor
Sequence of Calcitonin gene-related peptide type 1 receptor (Rattus norvegicus, UniProt Q63118+Q9JJ74) (Q63118 whole entry, one chain of several): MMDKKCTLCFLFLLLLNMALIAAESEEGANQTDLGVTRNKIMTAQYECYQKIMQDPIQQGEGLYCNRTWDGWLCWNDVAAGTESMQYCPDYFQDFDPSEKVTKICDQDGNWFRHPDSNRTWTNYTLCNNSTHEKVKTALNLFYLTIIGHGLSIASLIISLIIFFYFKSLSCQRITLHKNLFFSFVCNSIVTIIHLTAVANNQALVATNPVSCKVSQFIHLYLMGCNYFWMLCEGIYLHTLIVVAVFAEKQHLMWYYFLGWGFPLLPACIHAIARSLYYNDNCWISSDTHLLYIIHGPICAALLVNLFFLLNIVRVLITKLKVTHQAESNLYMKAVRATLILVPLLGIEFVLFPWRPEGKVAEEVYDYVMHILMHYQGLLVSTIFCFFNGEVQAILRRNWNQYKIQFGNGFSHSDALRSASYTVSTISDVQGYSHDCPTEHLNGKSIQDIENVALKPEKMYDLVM

Cytochrome P450 2C19 = Cytochrome P450 2C19 (Homo sapiens, UniProt P33261); test: Inhibition of human recombinant CYP2C19 expressed in insect microsomes
Sequence of Cytochrome P450 2C19 (P33261 whole entry): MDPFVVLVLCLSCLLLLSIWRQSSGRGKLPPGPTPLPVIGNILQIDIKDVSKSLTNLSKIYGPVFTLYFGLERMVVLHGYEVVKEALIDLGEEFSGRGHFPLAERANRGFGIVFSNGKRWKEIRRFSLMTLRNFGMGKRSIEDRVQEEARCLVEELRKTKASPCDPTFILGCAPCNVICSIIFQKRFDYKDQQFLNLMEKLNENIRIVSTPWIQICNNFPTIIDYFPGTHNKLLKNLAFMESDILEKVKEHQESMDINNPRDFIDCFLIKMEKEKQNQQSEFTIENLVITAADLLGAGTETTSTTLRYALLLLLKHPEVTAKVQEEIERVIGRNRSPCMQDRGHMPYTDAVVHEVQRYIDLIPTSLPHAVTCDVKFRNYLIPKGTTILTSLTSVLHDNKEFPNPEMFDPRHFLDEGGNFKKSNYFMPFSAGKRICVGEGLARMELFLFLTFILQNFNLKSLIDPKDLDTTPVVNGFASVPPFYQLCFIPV

Cytochrome P450 2C9 = Cytochrome P450 2C9 (Homo sapiens, UniProt P11712); test: Inhibition of human recombinant CYP2C9 expressed in insect microsomes
Sequence of Cytochrome P450 2C9 (P11712 whole entry): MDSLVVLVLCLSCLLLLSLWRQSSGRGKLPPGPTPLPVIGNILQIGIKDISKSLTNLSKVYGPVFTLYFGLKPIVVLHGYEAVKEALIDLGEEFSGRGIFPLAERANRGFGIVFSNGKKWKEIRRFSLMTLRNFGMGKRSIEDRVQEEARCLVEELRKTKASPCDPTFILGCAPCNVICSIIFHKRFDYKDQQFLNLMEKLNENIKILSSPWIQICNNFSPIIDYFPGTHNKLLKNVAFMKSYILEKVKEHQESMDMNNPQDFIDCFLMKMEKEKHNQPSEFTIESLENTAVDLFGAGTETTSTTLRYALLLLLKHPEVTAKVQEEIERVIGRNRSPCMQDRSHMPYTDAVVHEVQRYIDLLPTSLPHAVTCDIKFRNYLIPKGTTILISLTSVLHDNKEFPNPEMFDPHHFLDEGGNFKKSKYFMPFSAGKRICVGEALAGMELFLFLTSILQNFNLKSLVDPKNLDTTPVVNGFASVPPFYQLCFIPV

[35] = Displacement of [I125]AM from adrenomedullin 1 receptor expressed in CHO cells; format: cell-based
[36] = Displacement of [I125]AM from adrenomedullin 2 receptor expressed in CHO cells; format: cell-based
Calcitonin receptor = biological target: T2, Calcitonin receptor (Homo sapiens, UniProt P30988); test: Displacement of [125I]calcitonin from calcitonin receptor in human T47D cells; format: cell-based
T2 sequence (P30988 whole entry): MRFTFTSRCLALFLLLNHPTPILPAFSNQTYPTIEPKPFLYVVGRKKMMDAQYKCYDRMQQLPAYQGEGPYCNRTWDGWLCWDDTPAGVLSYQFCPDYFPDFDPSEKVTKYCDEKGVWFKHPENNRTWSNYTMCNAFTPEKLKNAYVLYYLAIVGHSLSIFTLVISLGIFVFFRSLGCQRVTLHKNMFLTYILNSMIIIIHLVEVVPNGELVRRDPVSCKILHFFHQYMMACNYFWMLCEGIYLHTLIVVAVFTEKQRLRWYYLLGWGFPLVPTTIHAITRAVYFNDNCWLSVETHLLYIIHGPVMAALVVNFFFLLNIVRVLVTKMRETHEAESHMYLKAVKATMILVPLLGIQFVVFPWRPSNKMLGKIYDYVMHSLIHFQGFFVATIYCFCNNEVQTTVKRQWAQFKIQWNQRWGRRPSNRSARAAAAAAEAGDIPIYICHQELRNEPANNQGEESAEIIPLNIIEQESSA

[37] = Displacement of [I125]AMY from amylin 1 receptor expressed in CHO cells; format: cell-based
[38] = Displacement of [I125]AMY from amylin 3 receptor expressed in CHO cells; format: cell-based
[39] = Ex vivo reversal of human alpha CGRP-induced artery dilation in human intracranial artery; format: functional
Procedure, shortened: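 Human intracranial artery rings were wire-mounted on a force transducer and contracted with 10 mM KCl. They were then fully dilated with 1 nM hαCGRP. Antagonist was added cumulatively in half-log increments to reverse the dilation.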

[40] = Cmax in New Zealand white rabbit at 1.0 mg/kg, intranasally; conditions: in vivo, inhaled or intranasal
Cytochrome P450 3A4 [41] = biological target: T3, Cytochrome P450 3A4 (Homo sapiens, UniProt P08684); test: Inhibition of recombinant CYP3A4 expressed in insect microsomes after 45 mins in presence of BZR substrate; format: ADME, Microsome
T3 sequence (P08684 whole entry): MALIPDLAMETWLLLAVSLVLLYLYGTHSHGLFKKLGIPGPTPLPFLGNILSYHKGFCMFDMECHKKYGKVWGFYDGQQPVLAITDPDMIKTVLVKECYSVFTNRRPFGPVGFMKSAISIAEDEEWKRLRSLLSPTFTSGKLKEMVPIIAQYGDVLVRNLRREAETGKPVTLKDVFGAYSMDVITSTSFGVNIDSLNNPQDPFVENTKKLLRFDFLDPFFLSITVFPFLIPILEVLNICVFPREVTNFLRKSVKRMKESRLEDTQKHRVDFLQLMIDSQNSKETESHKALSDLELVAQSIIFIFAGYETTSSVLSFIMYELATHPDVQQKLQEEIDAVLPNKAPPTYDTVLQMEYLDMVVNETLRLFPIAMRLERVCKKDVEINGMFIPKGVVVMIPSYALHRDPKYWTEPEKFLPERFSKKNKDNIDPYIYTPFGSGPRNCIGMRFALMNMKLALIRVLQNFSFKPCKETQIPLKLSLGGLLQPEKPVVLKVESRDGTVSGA

Cytochrome P450 3A4 [42] = biological target: T3, Cytochrome P450 3A4; test: Inhibition of recombinant CYP3A4 expressed in insect microsomes after 20 mins in presence of BFC substrate; format: ADME, Microsome
[43] = Aqueous solubility of compound; format: physicochemical; conditions: buffer; procedure, shortened: as §3

- solubility [1]: 15 mg/mL (≈ 23.9 mM)
- Ki [2]: 0.01 nM
SMILES: Cc1cc(C[C@@H](NC(=O)N2CCC(N3Cc4ccccc4NC3=O)CC2)C(=O)N2CCC(N3CCCCC3)CC2)cc2cn[nH]c12

- EC50 [4]: 311 nM
- bioavailability [9]: ≤ 0.3%
- bioavailability [10]: ≤ 0.3%
- Papp [11]: < 1.5 ×10⁻⁶ cm/s
- solubility [12]: > 500 mg/mL
- Cmax (Oryctolagus cuniculus [13]): 8.2 µM
- Tmax [14]: 1.98 min
- AUC (Oryctolagus cuniculus [15]): 1100 nM·h
- clearance [16]: 13 mL/min/kg
- Vd [17]: 2.7 L/kg
- half-life [18]: 660 min
- Tmax [19]: 10.2 min
- AUC (Oryctolagus cuniculus [20]): 1300 nM·h
- F (Oryctolagus cuniculus [21]): 59%
- Cmax [22]: 360 nM
- Tmax [23]: 10.2 min
- AUC [24]: 0.36 µM·h
- bioavailability [25]: 55.2%
- concentration at 24 h [26]: > 10 nM
- bioavailability [27]: 73%
- bioavailability [28]: 81%
- bioavailability [29]: 43%
- bioavailability [30]: 76%
- fraction unbound at 10 µM [31]: 0.35
- EC50 [32]: 0.0345 nM
- Ki [2]: 0.0128 nM
- Ki [33]: 0.078 nM
- Ki [34]: > 1000 nM
- IC50 (Cytochrome P450 2C19): > 40 µM
- IC50 (Cytochrome P450 2C9): > 40 µM
- Ki (Calcitonin receptor): > 5 µM
- EC50 [39]: 0.06 nM
- Cmax [40]: 1200 nM
SMILES: Cc1cc(C[C@@H](NC(=O)N2CCC(N3Cc4cccc(F)c4NC3=O)CC2)C(=O)N2CCC(N3CCCCC3)CC2)cc2cn[nH]c12
- Kb [3]: 0.028 nM
- Activity (Callithrix jacchus [5]): Active
- Activity (Callithrix jacchus [6]): Active
- Activity (Callithrix jacchus [7]): inactive
- Activity (Callithrix jacchus [8]): inactive
- Ki [35]: > 5 µM
- Ki [36]: > 5 µM
- Ki [37]: > 500 nM
- Ki [38]: > 5 µM

- Ki [2]: 0.55 nM
- IC50 (Cytochrome P450 3A4 [41]): 84 nM
- IC50 (Cytochrome P450 3A4 [42]): 870 nM
- Activity [43]: Not Active
SMILES: O=C(N[C@H](Cc1csc2ccccc12)C(=O)N1CCC(N2CCCCC2)CC1)N1CCC(N2Cc3ccccc3NC2=O)CC1

- IC50 (Cytochrome P450 3A4 [41]): 4000 nM
- IC50 (Cytochrome P450 3A4 [42]): > 40000 nM
- Activity [43]: Not Active
SMILES: O=C(N[C@H](Cc1ccc2[nH]ncc2c1)C(=O)N1CCC(N2CCCCC2)CC1)N1CCC(N2Cc3ccccc3NC2=O)CC1
